# The list is not random: actives were taken first. Their share in the collection is about 2.9%.
# Tn7 DDE FP: inhibitors of Tn7 peptide binding to fibrin DD(E), primary screen, biochemical, fluorescence polarization, human fibrin, Tn7 probe; FP displacement of FITC-Tn7 peptide from fibrin DD(E); 0% = median of compound wells per plate; inhibition, % at 8.3 µM; actives 0.13% (n = 370,000);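 active = inhibition above the mean of compounds falling within the control limits plus 3 SD of them, cut at about 14% in these data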;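 also: 0% = plate median of compound wells and 100% = 10 µM Aha-Tn7 peptide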
#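 Assay system: Human fibrin DD(E) protein | Medium: Tris buffer with calcium and detergent, pH 7.8 | Reagent: 0.1 µM fluorescent Tn7 | Compound dosing: Single point at 8.3 µM | Times: 10 min preincubation, 3 h with tracer, room temperature | Detection: Fluorescence polarization of the labelled Tn7 tracer | Controls: Aha-Tn7 high control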
# CRFR2-BP ag: agonists of CRF-BP/CRF-R2 complex, primary screen, cell-based, HEK293, calcium dye fluorescence, uHTS; calcium dye fluorescence (FLIPR); percent of saturating CRF peptide response; actives 0.46% (n = 350,000); activation, % at 13.2 µM;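 active = activation of at least 50%, plus an integration ratio under a set limit after plate pattern correction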;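 also: plate controls were neutral control wells without compound for no effect and CRF at EC100 for full effect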
# CRFBP-R2 block: antagonists of CRF-BP/CRF-R2 complex, primary screen, cell-based, HEK293, calcium dye fluorescence, uHTS | inhibition, % at 11.8 µM | CRF-induced calcium fluorescence | actives 0.59% (n = 350,000);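 active = inhibition of the ligand-induced calcium signal above about 50% at the single tested concentration, limit read from the data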
# Tn6 DDE FP: inhibitors of Tn6 peptide binding to fibrin DD(E), primary screen, biochemical, fluorescence polarization, human fibrin, Tn6 probe; Fibrinogen beta chain (Homo sapiens), P02675; Fibrin DD(E) TRITC-Tn6 fluorescence polarization displacement; inhibition, % at 8.3 µM; actives 0.21% (n = 370,000);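 active = inhibition above a per-campaign cutoff: mean of compounds within control limits plus 3 SD, cut at about 15% in these data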;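 also: 0% = median of all compound wells on the plate and 100% = blocking peptide control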
# CendR NRP1 mod: modulators of CendR peptide binding to NRP-1, primary screen, biochemical, fluorescence polarization, uHTS. actives 0.85% (n = 360,000). inhibition, % at 25 µM. Neuropilin-1 (Homo sapiens), O14786. FAM-RPARPAR peptide binding to NRP-1;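 active = inhibition or corrected inhibition above about 18%, plus a signal ratio from 0.5 to 1.5, limit read from the data, passing the limit was not always enough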
# proKLK7 act: proKLK7 zymogen activators, primary screen, biochemical, fluorescence intensity; actives 0.9% (n = 370,000); activation, % at 7 µM; AID 652039, 2013; purified proKLK7, EDANS-DABCYL substrate fluorescence; 100% is mature enzyme control, 0% vehicle;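 active = activation above the mean of all tested compounds plus 3 SD, computed per campaign excluding outliers beyond control limits, cut at about 13% in these data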
# Target sequence (P49862 whole entry, looked up): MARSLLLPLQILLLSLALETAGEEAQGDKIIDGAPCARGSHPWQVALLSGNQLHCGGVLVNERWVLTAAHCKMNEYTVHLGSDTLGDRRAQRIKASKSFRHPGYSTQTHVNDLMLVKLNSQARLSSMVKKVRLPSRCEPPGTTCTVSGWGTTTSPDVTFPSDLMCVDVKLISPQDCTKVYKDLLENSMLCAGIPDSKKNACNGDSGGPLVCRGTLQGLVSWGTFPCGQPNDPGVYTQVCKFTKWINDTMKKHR
# DDE Tn6 FP ctr: DD(E)-Tn6 binding inhibition, counter-screen. actives 2% (n = 680). shares compounds with Tn6 DDE FP. AID 720621. Fibrin DD(E), TRITC-Tn6 fluorescence polarization displacement; 0% = median of compound wells, not DMSO. inhibition, % at 8.3 µM;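 active = inhibition above the mean of test compounds lying between the control limits plus 3 SD of those, cut at about 14% in these data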;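 also: 0% = median of compound wells and 100% = wells with Aha-Tn7 blocking peptide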
# Tn6 DDE conf: inhibitors of Tn6 peptide binding to fibrin DD(E), confirmation, biochemical, fluorescence polarization, human fibrin, Tn6 probe; shares compounds with Tn6 DDE FP; FP displacement of TRITC-Tn6 peptide from DD(E); 0% = per-plate median of test wells; inhibition, % at 8.3 µM; actives 10% (n = 680); AID 720631, 2013;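 active = inhibition above the mean of compounds lying within the control limits plus 3 SD, cut at about 16% in these data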;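 also: 100% = high control wells holding a competing inhibitor peptide at 10 µM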
# Starred values were filed as active, the others as inactive; nt = no result shown; ! = not active in a repeat.
SMILES,Tn7 DDE FP,CRFR2-BP ag,CRFBP-R2 block,Tn6 DDE FP,CendR NRP1 mod,proKLK7 act,DDE Tn6 FP ctr,Tn6 DDE conf
COc1ccc(/C=C/C(=O)NC(=S)Nc2ccccc2)cc1OC,8.1,-1.4,-0.3,1.2,-7.2,-1.4,nt,nt
CC[C@H](C)/C=C(C)/C=C/C(=O)Cc1cc(O)c(C)c(O)c1C=O,10.0,18.2,-13.0,15.7*,-113.9,0.8,-0.1,4.6
O=C(Nc1ccc2c(c1)Cc1ccccc1-2)NC1CCCCN(Cc2cccc(Cl)c2)C1=O (stereo not drawn),-6.2,nt,nt,-2.8,nt,0.3,nt,nt
COc1ccccc1N=Nc1nc(-c2ccccc2)c(-c2ccccc2)[nH]1,-2.7,-1.1,2.3,20.6*,-2.8,-0.7,9.2,8.9
CC(C)CN1C(=O)[C@]2(CC(=O)N(C)C2c2ccccc2)c2cc(-n3cc(C4=CCCCC4)nn3)ccc21 (stereo partly drawn),-0.7,nt,nt,15.4*,nt,0.4,8.1,6.7
Cc1nc2ccc(N)cc2s1,-1.8,0.3,-6.1,15.3*,3.6,0.0,-5.2,-8.7
Cc1cccc(OCc2nn[nH]n2)c1C,4.1,-0.7,6.1,-5.0,2.0,0.0,nt,nt
CC(=O)N1CCc2cc(S(=O)(=O)NCCC(=O)NCc3ccccc3)ccc21,1.0,nt,nt,17.6*,nt,0.3,0.7,-0.2
COc1cc2sc3cc(NCc4ccc5c(c4)OCO5)ccc3c(=O)c2cc1OC,-5.4,5.2,22.5,-13.3,-8.0,-7.2,nt,nt
CC1(C)CC(=O)C2=C(C1)c1c(ccc3ccccc13)NC2c1ccc(Br)o1 (stereo not drawn),0.3,0.8,-3.1,-1.1,-21.3,-5.2,nt,nt
CCCN1CCN(C(=O)Nc2ccc(OCC)cc2)CC1,-2.2,2.0,2.8,15.2*,1.0,0.1,-2.7,-2.5
O=C(COC(=O)C1CC1)Nc1ccc(OC(F)F)cc1,5.5,-0.2,9.6,15.3*,46.0*,0.9,-2.3,-5.3
C[n+]1c(-c2ccccc2)cc2c(=Cc3ccccc3)c3ccccc3n21,-3.1,10.6,-54.0,16.5*,-0.6,-3.5,2.8,0.5
O=C(O)c1cccc(S(=O)(=O)Nc2ccccc2Cc2ccccc2)c1,1.4,0.4,5.6,-0.3,1.5,0.8,nt,nt
Cc1ccc(S(=O)(=O)N2CCCCC2)cc1NC(=O)Nc1ccc(Cl)cc1Cl,8.6,3.0,-4.9,0.0,2.8,-0.3,nt,nt
CCCCN1C(=O)C(C(=O)OCc2ccccc2)CC2=C1CCCC2=O (stereo not drawn),-20.4,0.2,5.2,21.3*,-8.2,-0.6,-1.8,-4.6
O=C(NC1CCCCN(Cc2ccc(Cl)cc2)C1=O)c1cccs1 (stereo not drawn),1.7,nt,nt,-1.7,nt,-0.1,nt,nt
C=CCN1[C@H](C#N)[C@@H](c2ccc(C#Cc3cccc(OC)c3)cc2)[C@H]1CO,4.6,nt,nt,-1.2,nt,-0.3,nt,nt
C=CCn1c(-c2ccc(F)cc2)n[nH]c1=S,-2.5,3.1,-4.8,15.9*,-4.4,0.0,-1.8,-21.3
O=C1Nc2ccccc2N(O)N1c1cc(-c2ccccc2Cl)no1,2.5,-0.1,-6.5,7.8,-7.0,0.4,nt,nt
O=C1c2[nH]nc(-c3ccccc3)c2C(c2cccc(C(F)(F)F)c2)N1c1ccccc1 (stereo not drawn),0.2,nt,nt,1.0,nt,0.5,nt,nt
CCOC(=O)c1cc2c(=O)n3ccccc3nc2n(CCOC)c1=NC(=O)C(C)(C)C,0.8,0.0,-5.0,4.6,3.0,12.5,nt,nt
COc1ccc(N2C(=O)c3n[nH]c(C(C)C)c3C2c2ccc(C)cc2)cc1 (stereo not drawn),7.4,nt,nt,9.6,nt,0.1,nt,nt
COc1ccc(OCC(C)CN2CCC(C(O)(c3ccccc3)c3ccccc3)CC2)cc1 (stereo not drawn),-6.8,nt,nt,-3.1,nt,-0.3,nt,nt
COc1cccc(-c2ccc(NC(=O)C3CCCN(Cc4cccc(C)n4)C3)cc2)c1 (stereo not drawn),1.2,-1.2,-14.2,2.5,-10.6,0.0,nt,nt
SMILES,Tn7 DDE FP,CRFR2-BP ag,CRFBP-R2 block,Tn6 DDE FP,CendR NRP1 mod,proKLK7 act,DDE Tn6 FP ctr,Tn6 DDE conf
Nc1ccc(N2CCOCC2)c(S(=O)(=O)Nc2ccccc2Cl)c1,4.9,-2.3,-5.8,17.9*,-13.0,0.0,6.4,4.0
CC(C)CN1C(=O)C[C@@]2(C(=O)N(C)c3ccc(NC(=O)c4cc(F)ccc4F)cc32)C1c1ccccc1 (stereo partly drawn),-1.4,nt,nt,-2.2,nt,-0.3,nt,nt
Cc1ccc(C2CCC3(CCC(=O)N3CCO)CC2)cc1 (stereo not drawn),1.3,nt,nt,19.9*!,nt,0.0,7.1,3.4
O=C1/C(=C\c2cc([N+](=O)[O-])ccc2O)SC(=S)N1Cc1ccc(Cl)cc1,-11.8,140.0*,-84.8,17.2*,143.4,0.2,-23.9,-1.3
COc1ccccc1C(C)NCC(=O)NC(=O)NCc1ccco1 (stereo not drawn),3.9,-0.8,12.6,56.9*,-5.4,0.2,-4.9,-7.9
O=C(O)c1cn(-c2ccc(N3CCCC3)c(F)c2)c2c(F)c(F)c(F)cc2c1=O,1.3,-2.3,-55.0,17.8*,-43.8,-5.3,-1.7,-4.0
c1nc(NCC2CCOC2)c2cc(-c3ccc4c(c3)OCO4)ccc2n1 (stereo not drawn),-0.7,nt,nt,-13.2,nt,nt,nt,nt
COc1ccc(C(=O)NCc2nnc(SCC(=O)Nc3cc(OC)ccc3OC)o2)cc1,-1.9,-1.8,-5.3,15.4*,4.3,0.1,5.1,-1.7
CS(=O)(=O)c1cccc(C(=O)Nc2ccccc2Cc2ccccc2)c1,-3.2,-0.2,-2.0,16.1*,2.3,-0.4,0.3,-3.3
Cc1nn(-c2ccc(F)cc2)c2c1cc(C#N)c1nc3ccccc3n12,-1.1,-1.2,-3.5,16.2*,5.5,0.1,0.3,-0.7
O=C(c1ccncc1)N1CC[C@H]2[C@H](CCCN2Cc2ccccc2)C1,-2.0,nt,nt,-2.8,nt,-0.1,nt,nt
Cc1ccc(NC(=O)COC(=O)c2c(C)nn(-c3ccccc3)c2C)cc1,1.6,1.1,5.7,4.2,4.5,-0.1,nt,nt
